According to ChEMBL document CHEMBL4265871, “Novel alkylated azoles as potent antifungals” (Eur J Med Chem, 2017):
≈ marks a conversion by molar mass, not a printed value. Calls of active or inactive are those of the source. The rule behind the calls is not given here.

Assays:
[1] = Selectivity index, ratio of EC50 for toxicity in human A549 cells to MIC50 for antifungal activity against Candida krusei ATCC 6258
[2] = Selectivity index, ratio of EC50 for toxicity in human A549 cells to MIC50 for antifungal activity against Candida albicans ATCC 64124; assay type: cell-based; settings: read-out: Selectivity Index
Outline: (§1)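 Selectivity index is the EC50 against the mammalian line (A549 or BEAS-2B) divided by the MIC against the given fungal strain.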

[3] = Selectivity index, ratio of […] for toxicity in human A549 cells to MIC50 for antifungal activity against Aspergillus flavus ATCC MYA-3631; assay type: cell-based; settings: read-out: Selectivity Index
[4] = Selectivity index, ratio of […] for toxicity in human BEAS2B cells to MIC50 for antifungal activity against Aspergillus terreus ATCC MYA-3633; assay type: cell-based; settings: BEAS-2B cells, read-out: Selectivity Index
[5] = Selectivity index, ratio of EC50 for toxicity in human A549 cells to MIC100 for antifungal activity against Candida albicans ATCC 10231; assay type: cell-based; settings: read-out: Selectivity Index
Outline: as §1

in vitro = settings: mouse, mouse erythrocytes
[6] = Selectivity index, ratio of EC50 for toxicity in human BEAS2B cells to MIC for antifungal activity against Candida parapsilosis ATCC 22019; settings: BEAS-2B cells
[7] = Toxicity in human A549 cells assessed as reduction in cell viability incubated for 24 hrs by resazurin dye based assay
Outline: (§2)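 Toxicity tested in the nucleated lines A549 and BEAS-2B to give EC50 values. Selectivity index is EC50 against the mammalian line divided by the MIC against a given fungal strain.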

[8] = Toxicity in human BEAS2B cells assessed as reduction in cell viability incubated for 24 hrs by resazurin dye based assay; settings: BEAS-2B cells
Outline: as §2

[9] = Selectivity index, ratio of […] for toxicity in human BEAS2B cells to MIC50 for antifungal activity against Aspergillus flavus ATCC MYA-3631; assay type: cell-based; settings: BEAS-2B cells, read-out: Selectivity Index
Candida albicans [10] = test: Antifungal activity against ITC and FLC-resistant Candida albicans ATCC MYA-90819 incubated for 48 hrs by modified CLSI M27-A3 protocol based method; assay type: functional; settings: ATCC MYA-90819, 48 h
[11] = Selectivity index, ratio of EC50 for toxicity in human BEAS2B cells to MIC50 for antifungal activity against ITC and FLC-resistant Candida albicans ATCC MYA-90819; assay type: cell-based; settings: BEAS-2B cells, read-out: Selectivity Index
Outline: (§3)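 Ratio of the compound's EC50 against BEAS-2B cells to its MIC against the named C. albicans strain. […] For C. albicans strains other than ATCC 10231, trailing growth meant MIC-2 was taken, meaning 50% growth inhibition.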

[12] = Selectivity index, ratio of EC50 for toxicity in human BEAS2B cells to MIC50 for antifungal activity against ITC and FLC-susceptible Candida albicans ATCC MYA-2310; assay type: cell-based; settings: BEAS-2B cells, read-out: Selectivity Index
Outline: as §3

[13] = Selectivity index, ratio of EC50 for toxicity in human A549 cells to MIC50 for antifungal activity against ITC and FLC-resistant Candida albicans ATCC MYA-90819; assay type: cell-based; settings: read-out: Selectivity Index
Outline: as §1

[14] = Selectivity index, ratio of EC50 for toxicity in human BEAS2B cells to MIC50 for antifungal activity against Candida albicans ATCC 64124; assay type: cell-based; settings: BEAS-2B cells, read-out: Selectivity Index
Outline: as §1

[15] = Hemolytic activity in mouse erythrocytes assessed as hemolysis level at 1.95 ug/ml incubated for 1 hr at 37 degC; assay type: ADME, cell-based, Erythrocyte; settings: read-out: Activity
Outline: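 Mouse erythrocytes incubated 1 h at 37 °C with test agents over 1.95 to 125 µg/mL. Percent lysis is read for each concentration.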

Candida albicans [16] = test: Induction of membrane permeabilization in Candida albicans ATCC 10231 at 1 to 4 times MIC incubated for 1 hr by propidium iodide staining based fluorescence microscopy; assay type: functional, organism-based
Outline: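 C. albicans ATCC 10231 treated at 1× and 4× MIC and stained with propidium iodide, a membrane-impermeant dye, to detect membrane damage. Untreated cells, FLC (7.8 µg/mL) and KANB (C14) (7.8 µg/mL) serve as comparators.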

BEAS-2B = test: Toxicity in human BEAS2B cells assessed as cell viability at 15.6 ug/ml incubated for 24 hrs by resazurin dye based assay
A549 = test: Toxicity in human A549 cells assessed as cell viability at 15.6 ug/ml incubated for 24 hrs by resazurin dye based assay; settings: a549, 24 h

Structure (SMILES) | selectivity ratio [1] | selectivity ratio [2] | selectivity ratio [3] | selectivity ratio [4] | selectivity ratio [5] | hemolysis at 1 h, 62.5 ug/ml (in vitro) | selectivity ratio [6] | EC50 at 24 h [7] | EC50 at 24 h [8] | selectivity ratio [9] | MIC50 (Candida albicans [10]) | selectivity ratio [11] | selectivity ratio [12] | selectivity ratio [13] | selectivity ratio [14] | hemolysis at 1 h, 1.95 ug/ml [15] | Activity (Candida albicans [16]) | viability (BEAS-2B) | viability (A549)
CCCCC(O)(Cn1cncn1)c1ccc(F)cc1F (centres undefined) | 522 | 2 | 2 | 2 | 16 | 0% | 1200 | > 31.3 µg/mL | 36 µg/mL (≈ 128 µM) | 2 | 55.5 µM (≈ 15.6 µg/mL) | 2 | 1 | 2 | 2 | 0% | – | – | –
CCCCCC(O)(Cn1cncn1)c1ccccc1Cl (centres undefined) | 32 | 1 | 1 | 2 | 4 | 0% | 261 | > 31.3 µg/mL | > 31.3 µg/mL | 1 | 1.6 µM (≈ 0.47 µg/mL) | 65 | 32 | 65 | 1 | 0% | – | – | –
CCCCCC(O)(Cn1cncn1)c1ccccc1F (centres undefined) | 617 | 1 | 5 | 8 | 9 | 0% | 261 | 37 µg/mL (≈ 133 µM) | > 31.3 µg/mL | 4 | 1.7 µM (≈ 0.471 µg/mL) | 65 | 32 | 77 | 1 | 0% | – | – | –
CCCCCC(O)(Cn1cncn1)c1ccc(F)cc1F (centres undefined) | 130 | 4 | 2 | 1 | 16 | 25.2% | 1040 | > 31.3 µg/mL | > 31.3 µg/mL | 2 | 13.2 µM (≈ 3.9 µg/mL) | 8 | 4 | 8 | 4 | 0% | inactive | – | –
CCCCC(O)(Cn1cncn1)c1ccc(Cl)cc1Cl (centres undefined) [HEXACONAZOLE] | 522 | 8 | 8 | 32 | 130 | 59% | 1040 | > 31.3 µg/mL | > 31.3 µg/mL | 8 | 6.2 µM (≈ 1.95 µg/mL) | 16 | 16 | 16 | 8 | 0% | – | > 85% | > 85%
CCCCCC(O)(Cn1cncn1)c1ccc(F)cc1 (centres undefined) | 32 | 1 | 1 | 1 | 8 | – | 69 | > 31.3 µg/mL | 33 µg/mL (≈ 119 µM) | 1 | 3.5 µM (≈ 0.971 µg/mL) | 34 | 8 | 32 | 1 | – | – | – | –
CCCC(O)(Cn1cncn1)c1ccc(Cl)cc1Cl (centres undefined) | 522 | 8 | 2 | 8 | 130 | – | 1040 | > 31.3 µg/mL | > 31.3 µg/mL | 2 | 13 µM (≈ 3.9 µg/mL) | 8 | 8 | 8 | 8 | – | – | > 85% | > 85%
CCCCCC(O)(Cn1cncn1)c1ccc(Cl)cc1Cl (centres undefined) | 69 | 17 | 8 | 8 | 138 | 100% | 1040 | 33 µg/mL (≈ 101 µM) | > 31.3 µg/mL | 8 | 5.9 µM (≈ 1.94 µg/mL) | 16 | 16 | 17 | 16 | 0% | – | > 85% | > 85%
CCCCCCC(O)(Cn1cncn1)c1ccccc1Cl (centres undefined) | 261 | 1 | 8 to 16 | 65 | 4 | 81.7% | 261 | > 31.3 µg/mL | > 31.3 µg/mL | 8 to 16 | 6.3 µM (≈ 1.94 µg/mL) | 16 | 16 | 16 | 1 | 0% | – | – | –
CCCCCCC(O)(Cn1cncn1)c1ccc(Cl)cc1 (centres undefined) | 19 | 1 | 1 | 2 | 19 | 83.9% | 1 | 38 µg/mL (≈ 123 µM) | > 31.3 µg/mL | 1 | 12.7 µM (≈ 3.91 µg/mL) | 8 | 1 | 10 | 1 | 0% | – | – | –
CCCCCCC(O)(Cn1cncn1)c1ccc(F)cc1 (centres undefined) | 32 | 1 | 1 | 2 | 2 | 7% | 65 | > 31.3 µg/mL | > 31.3 µg/mL | 1 | 3.3 µM (≈ 0.962 µg/mL) | 32 | 4 | 32 | 1 | 0% | – | – | –
CCCCCCC(O)(Cn1cncn1)c1ccccc1F (centres undefined) | 522 | 1 | 1 to 2 | 8 | 16 | 28.8% | 261 | > 31.3 µg/mL | > 31.3 µg/mL | 1 to 2 | 0.82 µM (≈ 0.239 µg/mL) | 130 | 32 | 130 | 1 | 0% | – | – | –
CCCCCC(O)(Cn1cncn1)c1ccc(Cl)cc1 (centres undefined) | 261 | 4 | 1 | 1 | 16 | – | 522 | > 31.3 µg/mL | > 31.3 µg/mL | 1 | 6.6 µM (≈ 1.94 µg/mL) | 16 | 2 | 16 | 4 | – | – | – | –
